This passage reports Km results from paper PMC11751479 (Nature Communications, 2025).

Molecules are shown by their SMILES.

Test in all cases: HPLC assay, Michaelis-Menten regression
Format in all cases: biochemical, Cistanche tubulosa

One test deals with CtUGT79G13. The settings on record: UDP-rhamnose donor; optimal conditions (supplement).
Another test deals with CtUGT85A191. The settings on record: read-out: apparent KM; UDP-glucose donor; optimal conditions (supplement). The procedure, abridged:
(§1)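 Recombinant enzyme is expressed in E. coli and purified. Kinetic reactions follow supplementary methods. They are stopped with a double volume of methanol and centrifuged at 12,000 × g for 30 min, and the supernatant is analysed by HPLC. Kinetic constants come from nonlinear Michaelis-Menten regression.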

In another test the test system is CtUGT85AF12. The conditions noted are these: read-out: apparent KM; UDP-glucose donor; optimal conditions (supplement). An outline of the steps: as §1
Another test relates to CtUGT73EV1. The settings on record: UDP-glucose donor; optimal conditions (supplement).

By Km is commonly meant the concentration of substrate that gives half-maximal velocity.

For `O=C(/C=C/c1ccc(O)c(O)c1)O[C@H]1[C@H](O)[C@@H](O)[C@H](OCCc2ccc(O)c(O)c2)O[C@@H]1CO` [compound 18, calA], in the test with CtUGT79G13, the Km stood at 77.8 ± 6.1 µM.

In the case of `OCCc1ccc(O)cc1` [compound 9, tyrosol], the Michaelis-Menten constant (Km) in the test with CtUGT85A191 turned out to be 138 ± 22.7 µM; in the test with CtUGT85AF12, 9.92 ± 2.2 µM. Taken in the same sequence, the figures for `OCCc1ccc(O)c(O)c1` [compound 10, hydroxytyrosol] were 288 ± 36.8 µM and 75.7 ± 12 µM. Consider `C[C@@H]1O[C@@H](O[C@@H]2[C@@H](O)[C@H](OCCc3ccc(O)c(O)c3)O[C@H](CO)[C@H]2OC(=O)/C=C/c2ccc(O)c(O)c2)[C@H](O)[C@H](O)[C@H]1O` [compound 20, acteoside], for which the Michaelis constant (Km) in the test on CtUGT73EV1 was 135 ± 24.1 µM.
